≈ marks a conversion by molar mass, not a printed value.
Tests used:
L929 = assay: Cytotoxicity against mouse L929 cells assessed as reduction in cell viability up to 200 ug/ml after 5 days by MTT assay; format: cell-based; details: l929, 120 h
Outline: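 MTT viability assay in mouse fibroblasts, run on compounds active against TB, with 200 µg/mL as the highest test concentration.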

[1] = tested on: Mycobacterium tuberculosis; assay: Antitubercular activity against Mycobacterium tuberculosis H37Rv strain at 6.25 ug/ml by microplate alamar blue assay; format: functional
[2] = tested on: Mycobacterium tuberculosis; assay: Antitubercular activity against Mycobacterium tuberculosis H37Rv strain by BACTEC 460 radiometric assay; format: functional, organism-based
[3] = tested on: Mycobacterium tuberculosis; assay: Antitubercular activity against Mycobacterium tuberculosis H37Rv strain at 1.56 ug/ml by microplate alamar blue assay; format: functional
[4] = tested on: Mycobacterium tuberculosis; assay: Antitubercular activity against Mycobacterium tuberculosis H37Rv strain; format: functional

| Structure (SMILES) | Activity (L929) | inhibition at 6.25 µg/mL [1] [%] | IC50 [2] [µM] | MIC90 [2] [µg/mL] | inhibition at 1.56 µg/mL [3] [%] | MIC99 [4] [µg/mL] |
| --- | --- | --- | --- | --- | --- | --- |
| O=C(NNC(=O)c1cc(C23CC4CC(CC(C4)C2)C3)c2ccccc2n1)Nc1ccc(OC(F)(F)F)cc1 | Non-toxic | 99 | 0.427 | 3.12 (≈ 5.96 µM) | 50 | – |
| NNC(=O)c1cc(C23CC4CC(CC(C4)C2)C3)c2ccccc2n1 | Non-toxic | – | – | – | – | 3.12 (≈ 9.72 µM) |
| Cc1cccc(C)c1NC(=S)NNC(=O)c1cc(C23CC4CC(CC(C4)C2)C3)c2ccccc2n1 | Non-toxic | 51 | 12.3 | 6.25 (≈ 12.9 µM) | – | – |
